Source: ChEMBL document CHEMBL4138284, “Biomimetic Stereoselective Sulfa-Michael Addition Leads to Platensimycin and Platencin Sulfur Analogues against Methicillin-Resistant Staphylococcus aureus” (J Nat Prod, 2018)
≈ marks a conversion by molar mass, not a printed value.

Columns and labels:
Format in all cases: functional
[1] = tested on: Staphylococcus aureus; test: Antibacterial activity against methicillin-resistant Staphylococcus aureus isolate 6 incubated overnight by agar dilution method
In short: (§1)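 MIC by agar dilution. Strains were grown overnight in LB broth and diluted, then about 10^4 CFU (2 μL spots) were spotted onto LB agar plates containing test compound at 0.5 to 8 μg mL−1 agar. Plates were incubated overnight at 37 °C and inspected for growth. Clinical MSSA and MRSA isolates came from local hospitals.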

[2] = tested on: Staphylococcus aureus; test: Antibacterial activity against methicillin-resistant Staphylococcus aureus isolate 8 incubated overnight by agar dilution method; in short: as §1
[3] = tested on: Staphylococcus aureus; test: Antibacterial activity against methicillin-resistant Staphylococcus aureus isolate 11 incubated overnight by agar dilution method; in short: as §1
[4] = tested on: Staphylococcus aureus; test: Antibacterial activity against methicillin-resistant Staphylococcus aureus isolate 10 incubated overnight by agar dilution method; in short: as §1
[5] = tested on: Staphylococcus aureus; test: Antibacterial activity against methicillin-sensitive Staphylococcus aureus isolate 3 incubated overnight by agar dilution method; in short: as §1
[6] = tested on: Staphylococcus aureus; test: Antibacterial activity against methicillin-resistant Staphylococcus aureus isolate 5 incubated overnight by agar dilution method; in short: as §1
[7] = tested on: Staphylococcus aureus; test: Antibacterial activity against methicillin-sensitive Staphylococcus aureus isolate 4 incubated overnight by agar dilution method; in short: as §1
[8] = tested on: Staphylococcus aureus; test: Antibacterial activity against Staphylococcus aureus ATCC 29213 incubated overnight by agar dilution method; in short: as §1
[9] = tested on: Staphylococcus aureus; test: Antibacterial activity against methicillin-sensitive Staphylococcus aureus isolate 1 incubated overnight by agar dilution method; in short: as §1
[10] = tested on: Staphylococcus aureus; test: Antibacterial activity against methicillin-resistant Staphylococcus aureus isolate 9 incubated overnight by agar dilution method; in short: as §1
[11] = tested on: Staphylococcus aureus; test: Antibacterial activity against methicillin-resistant Staphylococcus aureus isolate 7 incubated overnight by agar dilution method; in short: as §1
[12] = tested on: Staphylococcus aureus; test: Antibacterial activity against methicillin-sensitive Staphylococcus aureus isolate 2 incubated overnight by agar dilution method; in short: as §1

SMILES	MIC [1]	MIC [2]	MIC [3]	MIC [4]	MIC [5]	MIC [6]	MIC [7]	MIC [8]	MIC [9]	MIC [10]	MIC [11]	MIC [12]
C[C@]12C[C@]34C[C@@H]1C[C@H](O2)[C@H]3[C@](C)(CCC(=O)Nc1c(O)ccc(C(=O)O)c1O)C(=O)C[C@@H]4SC(=O)c1ccc(Cl)cc1	1 µg/mL (≈ 1.63 µM)	1 µg/mL (≈ 1.63 µM)	2 µg/mL (≈ 3.26 µM)	1 µg/mL (≈ 1.63 µM)	1 µg/mL (≈ 1.63 µM)	1 µg/mL (≈ 1.63 µM)	1 µg/mL (≈ 1.63 µM)	1 µg/mL (≈ 1.63 µM)	1 µg/mL (≈ 1.63 µM)	1 µg/mL (≈ 1.63 µM)	1 µg/mL (≈ 1.63 µM)	1 µg/mL (≈ 1.63 µM)
Cc1ccc(S[C@H]2CC(=O)[C@@](C)(CCC(=O)Nc3c(O)ccc(C(=O)O)c3O)[C@@H]3[C@@H]4C[C@H]5C[C@]23C[C@]5(C)O4)cc1	2 µg/mL (≈ 3.54 µM)	2 µg/mL (≈ 3.54 µM)	2 µg/mL (≈ 3.54 µM)	2 µg/mL (≈ 3.54 µM)	2 µg/mL (≈ 3.54 µM)	4 µg/mL (≈ 7.07 µM)	2 µg/mL (≈ 3.54 µM)	4 µg/mL (≈ 7.07 µM)	2 µg/mL (≈ 3.54 µM)	2 µg/mL (≈ 3.54 µM)	4 µg/mL (≈ 7.07 µM)	2 µg/mL (≈ 3.54 µM)
CC(=O)S[C@H]1CC(=O)[C@@](C)(CCC(=O)Nc2c(O)ccc(C(=O)O)c2O)[C@@H]2[C@@H]3C[C@H]4C[C@]12C[C@]4(C)O3	2 µg/mL (≈ 3.86 µM)	2 µg/mL (≈ 3.86 µM)	4 µg/mL (≈ 7.73 µM)	2 µg/mL (≈ 3.86 µM)	2 µg/mL (≈ 3.86 µM)	2 µg/mL (≈ 3.86 µM)	2 µg/mL (≈ 3.86 µM)	2 µg/mL (≈ 3.86 µM)	2 µg/mL (≈ 3.86 µM)	2 µg/mL (≈ 3.86 µM)	4 µg/mL (≈ 7.73 µM)	2 µg/mL (≈ 3.86 µM)
C[C@]12C[C@]34C[C@@H]1C[C@H](O2)[C@H]3[C@](C)(CCC(=O)Nc1c(O)ccc(C(=O)O)c1O)C(=O)C[C@@H]4SC(=O)c1ccc(C(F)(F)F)cc1	1 µg/mL (≈ 1.54 µM)	1 µg/mL (≈ 1.54 µM)	2 µg/mL (≈ 3.09 µM)	1 µg/mL (≈ 1.54 µM)	1 µg/mL (≈ 1.54 µM)	2 µg/mL (≈ 3.09 µM)	1 µg/mL (≈ 1.54 µM)	1 µg/mL (≈ 1.54 µM)	0.5 µg/mL (≈ 0.772 µM)	1 µg/mL (≈ 1.54 µM)	2 µg/mL (≈ 3.09 µM)	1 µg/mL (≈ 1.54 µM)
C[C@]12C[C@]34C[C@@H]1C[C@H](O2)[C@H]3[C@](C)(CCC(=O)Nc1c(O)ccc(C(=O)O)c1O)C(=O)C[C@@H]4SC(=O)c1ccc(Br)cc1	1 µg/mL (≈ 1.52 µM)	1 µg/mL (≈ 1.52 µM)	2 µg/mL (≈ 3.04 µM)	1 µg/mL (≈ 1.52 µM)	1 µg/mL (≈ 1.52 µM)	2 µg/mL (≈ 3.04 µM)	1 µg/mL (≈ 1.52 µM)	1 µg/mL (≈ 1.52 µM)	1 µg/mL (≈ 1.52 µM)	1 µg/mL (≈ 1.52 µM)	1 µg/mL (≈ 1.52 µM)	1 µg/mL (≈ 1.52 µM)
C[C@]12C[C@]34C[C@@H]1C[C@H](O2)[C@H]3[C@](C)(CCC(=O)Nc1c(O)ccc(C(=O)O)c1O)C(=O)C[C@@H]4SC(=O)c1ccccc1C(F)(F)F	1 µg/mL (≈ 1.54 µM)	1 µg/mL (≈ 1.54 µM)	4 µg/mL (≈ 6.18 µM)	1 µg/mL (≈ 1.54 µM)	1 µg/mL (≈ 1.54 µM)	1 µg/mL (≈ 1.54 µM)	1 µg/mL (≈ 1.54 µM)	2 µg/mL (≈ 3.09 µM)	1 µg/mL (≈ 1.54 µM)	1 µg/mL (≈ 1.54 µM)	2 µg/mL (≈ 3.09 µM)	1 µg/mL (≈ 1.54 µM)
C[C@]12C[C@]34C[C@@H]1C[C@H](O2)[C@H]3[C@](C)(CCC(=O)Nc1c(O)ccc(C(=O)O)c1O)C(=O)C[C@@H]4SC(=O)c1ccc2ccccc2c1	1 µg/mL (≈ 1.59 µM)	1 µg/mL (≈ 1.59 µM)	4 µg/mL (≈ 6.35 µM)	1 µg/mL (≈ 1.59 µM)	0.5 µg/mL (≈ 0.794 µM)	2 µg/mL (≈ 3.18 µM)	0.5 µg/mL (≈ 0.794 µM)	2 µg/mL (≈ 3.18 µM)	1 µg/mL (≈ 1.59 µM)	1 µg/mL (≈ 1.59 µM)	4 µg/mL (≈ 6.35 µM)	0.5 µg/mL (≈ 0.794 µM)
C[C@]12C[C@]34C[C@@H]1C[C@H](O2)[C@H]3[C@](C)(CCC(=O)Nc1c(O)ccc(C(=O)O)c1O)C(=O)C[C@@H]4SC(=O)c1cccc(F)c1	1 µg/mL (≈ 1.67 µM)	1 µg/mL (≈ 1.67 µM)	2 µg/mL (≈ 3.35 µM)	1 µg/mL (≈ 1.67 µM)	1 µg/mL (≈ 1.67 µM)	1 µg/mL (≈ 1.67 µM)	1 µg/mL (≈ 1.67 µM)	2 µg/mL (≈ 3.35 µM)	1 µg/mL (≈ 1.67 µM)	1 µg/mL (≈ 1.67 µM)	2 µg/mL (≈ 3.35 µM)	1 µg/mL (≈ 1.67 µM)
C=C1C[C@@]23CCC1C[C@@H]2[C@](C)(CCC(=O)Nc1c(O)ccc(C(=O)O)c1O)C(=O)C[C@@H]3SC(=O)c1ccccc1 (single isomer, unassigned)	2 µg/mL (≈ 3.55 µM)	2 µg/mL (≈ 3.55 µM)	2 µg/mL (≈ 3.55 µM)	1 µg/mL (≈ 1.77 µM)	1 µg/mL (≈ 1.77 µM)	2 µg/mL (≈ 3.55 µM)	1 µg/mL (≈ 1.77 µM)	4 µg/mL (≈ 7.1 µM)	1 µg/mL (≈ 1.77 µM)	2 µg/mL (≈ 3.55 µM)	4 µg/mL (≈ 7.1 µM)	1 µg/mL (≈ 1.77 µM)
C=C1C[C@@]23CCC1C[C@@H]2[C@](C)(CCC(=O)Nc1c(O)ccc(C(=O)O)c1O)C(=O)C[C@@H]3SC(=O)Cc1ccc(F)cc1 (single isomer, unassigned)	2 µg/mL (≈ 3.36 µM)	1 µg/mL (≈ 1.68 µM)	4 µg/mL (≈ 6.71 µM)	1 µg/mL (≈ 1.68 µM)	1 µg/mL (≈ 1.68 µM)	2 µg/mL (≈ 3.36 µM)	0.5 µg/mL (≈ 0.839 µM)	4 µg/mL (≈ 6.71 µM)	1 µg/mL (≈ 1.68 µM)	1 µg/mL (≈ 1.68 µM)	4 µg/mL (≈ 6.71 µM)	1 µg/mL (≈ 1.68 µM)
